Shown are actives, neighbours in structure and some others; about 4.1% of the full set was active somewhere.
hERG rescue: shields human hERG channel from block by proarrhythmic agents | Q12809 | CHO-hERG, FluxOR thallium flux, dofetilide IC70 present | activation (rescue from dofetilide block), less the hit threshold, % at 10 µM | actives 0.51% (n = 310,000) | AID 1511;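 active = activation above the mean of controls blocked by dofetilide plus 5 SD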;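 note: thallium influx through hERG after potassium depolarization seen as dye fluorescence rise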
Target sequence (Q12809 whole entry, looked up): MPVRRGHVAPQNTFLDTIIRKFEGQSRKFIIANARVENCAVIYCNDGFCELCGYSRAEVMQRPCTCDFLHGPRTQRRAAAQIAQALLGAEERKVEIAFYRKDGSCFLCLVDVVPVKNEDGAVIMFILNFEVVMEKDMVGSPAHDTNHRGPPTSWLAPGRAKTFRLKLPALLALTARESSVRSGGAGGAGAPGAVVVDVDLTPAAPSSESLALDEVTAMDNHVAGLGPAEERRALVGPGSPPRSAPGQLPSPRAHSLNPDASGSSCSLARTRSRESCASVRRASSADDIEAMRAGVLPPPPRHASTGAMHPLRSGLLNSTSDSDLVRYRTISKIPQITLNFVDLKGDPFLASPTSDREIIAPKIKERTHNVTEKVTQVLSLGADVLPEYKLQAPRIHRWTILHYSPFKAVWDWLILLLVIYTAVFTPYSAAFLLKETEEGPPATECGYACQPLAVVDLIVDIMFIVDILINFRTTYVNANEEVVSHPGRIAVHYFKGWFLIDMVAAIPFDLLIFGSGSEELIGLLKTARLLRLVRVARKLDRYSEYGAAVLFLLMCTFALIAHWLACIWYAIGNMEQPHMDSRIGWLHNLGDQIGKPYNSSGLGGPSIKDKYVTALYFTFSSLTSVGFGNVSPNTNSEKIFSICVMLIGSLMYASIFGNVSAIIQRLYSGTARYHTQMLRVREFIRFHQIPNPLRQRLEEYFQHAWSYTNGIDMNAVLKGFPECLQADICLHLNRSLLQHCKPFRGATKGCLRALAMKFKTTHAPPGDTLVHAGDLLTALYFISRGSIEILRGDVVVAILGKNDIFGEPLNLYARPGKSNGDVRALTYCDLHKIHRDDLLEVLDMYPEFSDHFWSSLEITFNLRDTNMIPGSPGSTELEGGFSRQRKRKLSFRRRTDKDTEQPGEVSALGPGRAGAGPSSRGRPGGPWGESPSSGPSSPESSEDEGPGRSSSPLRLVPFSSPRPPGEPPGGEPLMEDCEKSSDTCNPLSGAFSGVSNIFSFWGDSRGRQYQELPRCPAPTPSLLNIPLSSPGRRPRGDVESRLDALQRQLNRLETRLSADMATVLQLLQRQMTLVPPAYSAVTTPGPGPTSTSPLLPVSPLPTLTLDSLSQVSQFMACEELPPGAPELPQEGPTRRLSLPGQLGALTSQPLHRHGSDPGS
KCC2 mod: modulates chloride dependent transport by human KCC2; Q9H2X9; KCC2 cells, thallium flux FluoZin-2 fluorescence; B-score of Tl+ flux slope (higher = more flux/activation; lower = inhibition) at 10 µM; actives 2.2% (n = 190,000); AID 1456;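 active = thallium flux slope and its plate-corrected score both differing from the plate sample mean at a set confidence after two filtering rounds, in either direction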;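 note: slope of fluorescence scaled to starting intensity during 10 to 20 s after thallium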
KCNQ1 block: inhibitors of human KCNQ1 potassium channel | CHO-K1 KCNQ1, FluxOR thallium flux fluorescence; active compounds read high | B-score at 10 µM | actives 1.3% (n = 310,000);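 active = compounds whose thallium flux B-score, printed positive for inhibition, exceeds three library SD while starting fluorescence stays within three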;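 note: channel opened by potassium depolarization with thallium stimulus after 20 min compound exposure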
KCNK9 inh: blocks the human KCNK9 two-pore domain potassium channel; Q9NPC2; HEK293 KCNK9, FluxOR thallium flux fluorescence; active compounds read low; B-score at 10 µM; actives 1.2% (n = 310,000);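 active = ratio B-score over 3 SD below the library mean, with starting fluorescence within 5 SD of its mean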;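 note: negative B-score means less thallium flux so channel inhibition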
KCNK3 inh: human KCNK3 channel inhibition, primary screen; O14649; CHO-KCNK3 thallium flux, FluxOR fluorescence; active compounds read low; B-score at 10 µM; actives 0.84% (n = 340,000); AID 602410;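 active = B-score under library mean minus 4 SD, starting fluorescence ratio at most library mean plus 5 SD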;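 note: more negative B-score means stronger inhibition of thallium flux through KCNK3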
KCNQ1 pot: potentiates or activates the human KCNQ1 potassium channel; P51787; CHO-K1 KCNQ1, thallium flux FluxOR fluorescence; active compounds read high; B-score at 10 µM; actives 0.35% (n = 310,000); AID 2648;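 active = fluorescence ratio B-score, a plate-corrected score, at least three library SD, with initial intensity B-score within 5 SD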
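Schedule – 37 °C overnight plating, 90-min dark dye load, 20-min compound pretreatment · System – stable KCNQ1 CHO-K1 line · Probe or stimulus – thallium- and potassium-containing depolarizing buffer · Measured by – kinetic FluxOR fluorescence, 10 s baseline plus 110 s post-stimulus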
Numbers without * were called inactive; i = inactive; / = no result given.

SMILES	hERG rescue	KCC2 mod	KCNQ1 block	KCNK9 inh	KCNK3 inh	KCNQ1 pot
CCc1nnc(NC(=O)c2cccc(C(=O)Nc3nnc(CC)s3)n2)s1	4.9*	0.0366	i	i	i	i
N#C/C(=C(/O)c1ccc(-c2cccc([N+](=O)[O-])c2)o1)c1nc2ccccc2s1	-10.5	-2.88	7*	i	i	i
Cc1c(C(=O)c2no[n+]([O-])c2C(=O)c2cnn(C)c2C)cnn1C	-9.2	0.486	6*	i	i	i
CCNC(=S)N/N=C(\C)c1ccc(Cl)s1	0.7	19.4*	i	i	i	i
CN1CCN(C(=O)CSc2nc(-c3ccco3)cc(C(F)(F)F)n2)CC1	-1.5	-1.88	i	i	i	i
O=C(COc1ccc(-c2nnco2)cc1)N1CCOCC1	/	/	/	/	i	/
O=C(NCCc1ccccc1)c1nccc2ccccc12	-3.7	/	i	i	i	i
Cc1ccc(/C=C/C(=O)c2ccccc(=O)c2O)cc1C	9.1*	32.2*	i	i	i	34*
CCCc1cc(=O)oc2cc(C)cc(OCC(=O)NCCCN3CCCC3=O)c12	-5.9	/	i	i	i	i
COc1ccc2c(c1)c(N=NC(N)=S)c(O)n2CC(=O)c1ccccc1	-8.1	/	i	i	i	i
CC(C)(C)S(=O)N1Cc2ccc(CO)cc2[C@@H]1CCO (some centres undefined)	/	/	/	/	i	/
Cc1ccc(NCc2ccccc2OCc2ccccc2F)cc1	1.0	0.231	8*	i	i	i
C=CCOC(=O)C1=C(C)NC(=O)NC1c1ccc(OC(=O)c2ccco2)c(OC)c1 (centres undefined)	-9.9	-3.27*	i	i	i	i
Cc1ccc2c(c1)N(S(=O)(=O)c1ccc(F)cc1)C(C(C)(C)C)CO2 (centres undefined)	-10.9	-0.276	7*	i	i	i
C=CC[C@@H](CC(=O)N[C@H](CO)Cc1ccccc1)C(=O)NCCOC(=O)[C@@H](CC=C)CC(=O)OC(C)(C)C	/	/	/	/	i	/
CCCCC(=O)NC(Nc1sc2c(c1C(N)=O)CCCC2)(C(=O)OCC)C(F)(F)F (centres undefined)	-7.9	-0.314	i	i	i	i
CN(C(=O)c1cccc(NC(=O)Cc2ccc(NC(=O)C3CCCN(C(=O)C4CCCC4)C3)cc2)c1)C1CC1 (centres undefined)	/	/	/	/	i	/
O=C1c2cc([N+](=O)[O-])ccc2-c2cc(Cl)c(NC(=O)C(F)(F)F)cc21	/	/	/	/	i	/
CC(C)c1ccccc1-n1c(SCC(=O)N2CCc3ccccc3C2)nc2ccccc2c1=O	-10.9	-2.54	9*	i	i	i
COC(=O)c1ccccc1NC(=O)c1cn(-c2ccc(C)c(C)c2)c(=O)c2ccccc12	-5.2	-1.2	8*	i	i	i
N#CC1=C2SCN(c3ccccc3)CN2C(=O)CC1c1cccs1 (centres undefined)	-4.7	0.189	i	i	i	i
Cc1cccc(NC(=O)CNC(=O)CN2C(=O)NC(C)(CCC(C)C)C2=O)c1C (centres undefined)	/	/	/	/	i	/
S=C(NCCC(c1ccccc1)c1ccccc1)Nc1ccccc1Cl	-16.4	0.0432	12*	i	i	i
Cc1ccccc1OCCC(=O)OCC(=O)N1c2ccccc2NC(=O)C1(C)C	-6.2	/	i	i	i	i
CCCCNC(=O)C(CC)(ONc1ccccc1C(F)(F)F)c1ccccc1OC (centres undefined)	/	/	/	/	i	/
SMILES	hERG rescue	KCC2 mod	KCNQ1 block	KCNK9 inh	KCNK3 inh	KCNQ1 pot
Cc1c(CCOC(=O)CC23CC4CC(CC(C)(C4)C2)C3)sc[n+]1CC(=O)c1ccccc1	-18.0	0.514	11*	i	i	i
CC/C(=N\NC(=S)Nc1cc(C)ccc1C)c1ccc(OC(F)F)cc1	-0.1	7.67*	i	i	i	i
CCOc1ccc(N=C2SC(C(=O)Nc3ccccc3C#N)C(N)=C2C(=O)Nc2ccc(Cl)cc2)cc1 (centres undefined)	-3.0	0.651	i	i	i	i
Cc1cccc(OCC(=O)NC(=S)N2CCCc3ccccc32)c1	-2.6	23.3*	i	i	i	i
Cc1cc(N2CCN(C)CC2)ccc1NC(=O)c1c2c(nc3ccccc13)CCN(Cc1ccccc1)C2	-7.4	-0.855	i	i	i	i
CCNc1nc(NCC)n2c(SCC(=O)Nc3ccccc3)nnc2n1	6.5*	0.47	i	i	i	i
Brc1ccc(/C=N/Nc2ccc3ccccc3n2)cc1	-0.5	0.585	i	i	i	i
CC(C)NC(=O)c1onc(CSc2ccc(F)cc2)c1C(=O)O	-9.4	-0.084	i	i	i	i
Cc1ccc(C(C)NC(=S)NC2CCCCC2)cc1C (centres undefined)	6.2*	/	i	i	i	i
CCOC(=O)C1=NN(c2ccc(F)cc2)C2=NC(C)=C(C(=O)OC)C(c3cccs3)N12 (centres undefined)	-19.4	0.0402	i	-6.92*	i	i
C=CCn1c(=S)[nH]c2cc(C(=O)Nc3ccc(OC)c(OC)c3)ccc2c1=O	-9.2	/	i	i	i	i
CCN(CC)c1ccc(NC(=O)c2ccc3c(c2)OCO3)cc1	-7.9	/	i	i	i	i
CCCOc1ccc(C(=O)NNC(=S)NC(=O)c2cccs2)cc1	8.8*	/	i	i	i	38*
CCc1ccc(/C=C2/SC(N3CCOCC3)=NC2=O)cc1	-12.0	-1.16	i	i	i	i
N=C(N)SCc1cn(-c2ccccc2)nc1-c1ccc(Br)cc1	-27.0	0.422	11*	i	-13.7*	i
S=C(NCc1ccccc1)Nc1ccc(Cl)cc1	-5.7	-0.743	i	i	i	i
CCOC(=O)C1(CC2CC2)CCN(Cc2cn[nH]c2-c2cccc(F)c2)CC1	-9.9	/	i	i	i	i
O=C(O)c1cc(-c2ccc(/C=N/N3C(=O)C4C5C=CC(C6CC56)C4C3=O)o2)ccc1Cl (centres undefined)	-8.9	0.945	i	i	i	i
CCOc1ccc(CCNC(=O)c2cccc(S(=O)(=O)N3CCCCC3)c2)cc1OCC	-6.9	/	i	i	i	i
Cc1cccc(C)c1NC(=O)CNC(=O)Cn1nc(C)c(C)c(C#N)c1=O	-20.2	/	i	i	i	i
Cc1cc(C)c(S(=O)(=O)Nc2ccc(C(=O)O)cc2)cc1S(=O)(=O)Nc1ccc(C(=O)O)cc1	-11.2	/	i	i	i	i
Cc1ccccc1N(C(=O)c1cccs1)c1nc2ccccc2s1	-7.0	-0.276	7*	i	i	i
COc1ccc(CNCCC(c2ccc(OC(C)C)cc2)c2ccccc2OC)cc1 (centres undefined)	-19.7	/	9*	i	i	i
CC1CCCN(c2nc3ccccc3nc2C(C#N)S(=O)(=O)c2cccs2)C1 (centres undefined)	-5.3	-1.4	i	i	i	i
CCN(C(=O)CN1CCC(C(=O)OC)CC1)c1c(N)n(Cc2ccccc2)c(=O)[nH]c1=O	/	/	/	/	i	/
O=C(N/N=C/c1cc([N+](=O)[O-])ccc1O)c1ccc(COc2ccc3c(c2)CCC3)o1	14.2*	/	i	i	i	i
Cc1cc(C=C2C(=O)c3ccccc3C2=O)c(C)n1-c1ccc(Cl)cc1	-8.6	/	i	-7*	i	i

Screens (PubChem BioAssay)
